The subject of assay [1] is HeLa. Description: Antiproliferative activity against human HeLa cells after 48 hrs by SRB assay. The class given is functional, cell-based. For orientation: Sulforhodamine B stains cellular protein and so reports cell mass.
Assay [2] has as its system HeLa. Description: Stabilization of microtubule in human HeLa cells assessed as increase in cellular density of interphase microtubules at 50 uM after 18 hrs by immunofluoroescence analysis. The class given is cell-based. In a few lines:
(§1)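 HeLa cells in Basal Medium Eagle with 10% FBS and gentamicin, treated with vehicle or taccalonolide for 18 h. Interphase microtubules visualized by indirect immunofluorescence with a β-tubulin antibody and imaged by fluorescence microscopy. Microtubule density and bundling judged from representative images against vehicle-treated cells.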

The subject of assay [3] is HeLa. The experiment in a line: Antiproliferative activity against human HeLa cells. The class given is functional, cell-based. In a few lines: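 HeLa cells (ATCC) grown in Basal Medium Eagle with 10% FBS and 50 μg/mL gentamicin and exposed to compound for 48 h. Cells then TCA-fixed and stained with sulforhodamine B, with density read as absorbance at 560 nm. IC50 (50% inhibition of proliferation) taken ± SD from three independent experiments, each run in triplicate.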

The subject of assay [4] is HeLa. The experiment in a line: Stabilization of microtubule in human HeLa cells assessed as increase in cellular density of interphase microtubules at 10 uM after 18 hrs by immunofluoroescence analysis. Type of assay: cell-based. The gist of the method: as §1

SMILES strings stand for the structures. Calls of active or inactive are those of the source. The rule behind the calls is not given here. Some results are limits rather than exact numbers.

Consider `CC(=O)O[C@H]1[C@H]2[C@H]([C@@H]3[C@@H](O)[C@@H]4[C@H]([C@H](C)C=C5OC(=O)[C@@](C)(O)[C@@]54C)[C@@]3(C)[C@H]1OC(C)=O)[C@@H](O)C(=O)[C@H]1C[C@@H]3O[C@@H]3[C@H](OC(C)=O)[C@]21C` [TACCALONOLIDE B], for which, in assay [1], the IC50 – broadly, the midpoint of a concentration-inhibition curve – came out at 3.12 µM.
Take `CC(=O)O[C@H]1C[C@H]2[C@H]([C@@H]3[C@@H](O)[C@@H]4[C@H]([C@H](C)C=C5OC(=O)[C@@](C)(O)[C@@]54C)[C@]31C)[C@@H](O)C(=O)[C@@]1(O)C[C@@H]3O[C@@H]3[C@H](OC(C)=O)[C@]21C`: the outcome in assay [2] was Active. The molecule also returned an IC50 in assay [1] of 34.4 µM.
In assay [3], `CC(=O)O[C@@H]1[C@H]2[C@H]3[C@H]([C@H](OC(C)=O)[C@H](OC(C)=O)[C@]2(C)[C@H]2[C@H](C)[C@@H]4O[C@@]45OC(=O)[C@@](C)(O)[C@]5(C)[C@H]12)[C@]1(C)[C@H](C[C@@H]2O[C@@H]2[C@@H]1OC(C)=O)C(=O)[C@@H]3O` registered an IC50 of 0.023 µM.
On to `CC(=O)O[C@H]1C[C@H]2[C@H]([C@@H]3[C@@H](O)[C@@H]4[C@H]([C@H](C)C=C5OC(=O)[C@@](C)(O)[C@@]54C)[C@]31C)[C@@H](O)C(=O)[C@@]1(O)C[C@@H]3O[C@@H]3[C@H](OC(=O)CC(C)C)[C@]21C`, for which the result in assay [2] was Active. The molecule further returned an IC50 in assay [1] of 2 µM.
Turning to `CC(=O)O[C@H]1C[C@H]2[C@H]([C@@H]3[C@@H](O)[C@@H]4[C@H]([C@H](C)C=C5OC(=O)[C@@](C)(O)[C@@]54C)[C@]31C)[C@@H](O)C(=O)[C@H]1C[C@@H]3O[C@@H]3[C@H](O)[C@@]12C`, the outcome in assay [4] was Active. The molecule further registered a half-inhibitory concentration (IC50) in assay [1] of 1.5 µM.
In turn, `CC(=O)O[C@H]1[C@H]2[C@@H](C(=O)[C@H](O)[C@H]3C[C@@H]4O[C@@H]4[C@H](OC(C)=O)[C@]23C)[C@@H]2[C@@H](O)[C@@H]3[C@H]([C@H](C)C=C4OC(=O)[C@@](C)(O)[C@@]43C)[C@@]2(C)[C@H]1OC(C)=O` registered an IC50 in assay [1] of 49.2 µM.
Same read-out and setting: the value for `CC(=O)O[C@@H]1[C@H]2[C@H]3[C@H]([C@H](OC(C)=O)[C@H](OC(C)=O)[C@]2(C)[C@@H]2[C@@H]1[C@]1(C)C(=C[C@H]2C)OC(=O)[C@@]1(C)O)[C@]1(C)[C@H](C[C@@H]2O[C@@H]2[C@@H]1OC(C)=O)C(=O)[C@@H]3O` [TACCALONOLIDE A] was 5.32 µM; that for `CC(=O)O[C@@H]1[C@H]2[C@@H]3[C@@H](O)C(=O)[C@H]4C[C@@H]5O[C@@H]5[C@H](OC(C)=O)[C@]4(C)[C@H]3C[C@H](OC(C)=O)[C@]2(C)[C@@H]2[C@@H]1[C@]1(C)C(=C[C@H]2C)OC(=O)[C@@]1(C)O` [TACCALONOLIDE E] was 39.5 µM.
The same measure, in the same setting: the result for `CC(=O)O[C@H]1C[C@H]2[C@H]([C@@H]3[C@@H](O)[C@@H]4[C@H]([C@H](C)C=C5OC(=O)[C@@](C)(O)[C@@]54C)[C@]31C)[C@@H](O)C(=O)[C@H]1C[C@@H]3O[C@@H]3[C@H](OC(C)=O)[C@@]12C` [TACCALONOLIDE N] reads 8.5 µM.
Take `CC(=O)O[C@H]1[C@H]2[C@H]([C@@H]3[C@@H](O)[C@@H]4[C@H]([C@H](C)[C@@H]5O[C@@]56OC(=O)[C@@](C)(O)[C@]46C)[C@@]3(C)[C@H]1OC(C)=O)[C@@H](O)C(=O)[C@H]1C[C@@H]3O[C@@H]3[C@H](OC(C)=O)[C@]21C`: the half-inhibitory concentration (IC50) in assay [3] was 0.0042 µM.
As for `CC(=O)O[C@H]1[C@H]2[C@H]([C@@H]3[C@H]4OC(=O)[C@@](C)(O)[C@@]5(C)C(=O)C[C@@H](C)[C@@H]([C@@H]45)[C@@]3(C)[C@H]1OC(C)=O)[C@@H](O)C(=O)[C@H]1C[C@@H]3O[C@@H]3[C@H](OC(C)=O)[C@]21C`, in assay [2], the outcome was inactive. The molecule further came in with a 50% inhibitory concentration (IC50) in assay [1] of more than 50 µM.
For the molecule `CC(=O)O[C@H]1C[C@H]2[C@H]([C@@H]3[C@H]4OC(=O)[C@@](C)(O)[C@@]5(C)C(=O)C[C@@H](C)[C@@H]([C@@H]45)[C@]31C)[C@@H](O)C(=O)[C@H]1C[C@@H]3O[C@@H]3[C@H](OC(C)=O)[C@@]12C`, in assay [2], the result was inactive. Moreover, the IC50 in assay [1] is more than 50 µM.
